Laboratory results taken from the RNAGym collection of RNA variant scans (doi:10.1126/science.aae0568).
Fewer inactive variants are shown than the library holds.

B1: tRNA (parent)
chain: GUUCCGUUGGCGUAAUGGUAACGCGUCUCCCUCCUAAGGAGAAGACUGCGGGUUCGAGUCCCGUACGGAACG

Variants of: B1
Test: yeast fitness relative to wild type (ratio to wild type); higher = fitter; tRNA-Arg(CCU), competitive growth, 37 C, YPD
How it was run: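 Start and end populations of a pooled competition were compared by 100-nucleotide paired-end sequencing of gene amplicons. The Saccharomyces cerevisiae strains carried tRNA-Arg(CCU) gene variants at the native genomic locus, synthesised with a 3% per-site mutation rate at 69 sites, and competed in YPD at 37°C for 24 hours in six parallel replicates. Darwinian fitness relative to wild type was based on the change in genotype frequencies. Genotypes required ≥ 100 starting reads, and estimates < 0.5 were set to 0.5.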

Row | Variant | yeast fitness
1 | C5G A20U C62G | ≤ 0.5
2 | C5G A20U G51C C61G A65U A70C | 0.565
3 | C5G A20U G68C | ≤ 0.5
4 | C5G A21C A43U A70G | ≤ 0.5
5 | C5G A21C A45G G68A | ≤ 0.5
6 | C5G A21C G51A G58A | ≤ 0.5
7 | C5G A21C U32C G39A A57U U59C | ≤ 0.5
8 | C5G A21G A45U A69U | 0.634
9 | C5G A21G C27G C34G A43C C46G A70U | 0.569
10 | C5G A21G C31G A36C A57G C62U | 0.586
11 | C5G A21G C33A G68C A69U | ≤ 0.5
12 | C5G A21G C49A U54C A65G | ≤ 0.5
13 | C5G A21G G41A G67A | ≤ 0.5
14 | C5G A21G G44A G58C | 0.616
15 | C5G A21G U26C C49A U54C A65G | ≤ 0.5
16 | C5G A21G U32C A65U G68A | 0.507
17 | C5G A21G U32C A69C | ≤ 0.5
18 | C5G A21G U32C U47A G68A | ≤ 0.5
19 | C5G A21U | 0.731
20 | C5G A21U A43G C62A | ≤ 0.5
21 | C5G A21U C29A U64C | ≤ 0.5
22 | C5G A21U G23A C29A A37U A57G C61U | 0.541
23 | C5G A21U G23A C29A A37U C61U | ≤ 0.5
24 | C5G A36C A42G | ≤ 0.5

Row | Variant | yeast fitness
25 | C5G A36G G44C | 0.672
26 | C5G A36U C61U | ≤ 0.5
27 | C5G A37C A42U | 0.533
28 | C5G A37C A43G A45U G51C C62G | ≤ 0.5
29 | C5G A37C A57U | ≤ 0.5
30 | C5G A37G | 0.805
31 | C5G A37G C46G | 0.598
32 | C5G A37U C46U | 0.536
33 | C5G A40C C49U | ≤ 0.5
34 | C5G A40G | 0.755
35 | C5G A40U | 0.876
36 | C5G A40U A42G U53A U54A | ≤ 0.5
37 | C5G A42C | 0.814
38 | C5G A42C A57C G68U | ≤ 0.5
39 | C5G A42C A70C | 0.689
40 | C5G A42C C60A | ≤ 0.5
41 | C5G A42C U54G | ≤ 0.5
42 | C5G A42G U64C | 0.72
43 | C5G A42G U64G | 0.637
44 | C5G A42U | 0.683
45 | C5G A42U A57U U59A A69C | ≤ 0.5
46 | C5G A42U A70C | 0.681
47 | C5G A42U G63A | 0.531
48 | C5G A42U G68A | 0.582

Row | Variant | yeast fitness
49 | C5G A43C G48A U59G | ≤ 0.5
50 | C5G A43C G52C | ≤ 0.5
51 | C5G A43C G67A | 0.565
52 | C5G A43G A69C | 0.615
53 | C5G A43G G67U | 0.543
54 | C5G A45C A57U | ≤ 0.5
55 | C5G A45C C60U A69U | 0.52
56 | C5G A45C U64G | ≤ 0.5
57 | C5G A45G | 0.984
58 | C5G A45U | 1.01
59 | C5G A45U A57U | 0.565
60 | C5G A45U C62U | 0.725
61 | C5G A45U G68C | ≤ 0.5
62 | C5G A65C G68A | 0.671
63 | C5G A65G A69U | 0.71
64 | C5G A65U | 0.796
65 | C5G A65U G67C | 0.569
66 | C5G A69C A70U | 0.765
67 | C5G A70C | 0.905
68 | C5G A70U | 0.812
69 | C5G C11A A14G G25C C29G C60A | ≤ 0.5
70 | C5G C11A A14G G25C C29G C60G | ≤ 0.5
71 | C5G C11A A14G G25C C29G C66U | ≤ 0.5
72 | C5G C11A A14G G25C C29G G56C A57C | ≤ 0.5

Row | Variant | yeast fitness
73 | C5G C11A A15G G18A C30G | 0.587
74 | C5G C11A A15G G18A C30G G68A | ≤ 0.5
75 | C5G C11A A20C C22G C30U C31G C61A G67A | ≤ 0.5
76 | C5G C11A A20G U28C C33U A70C | ≤ 0.5
77 | C5G C11A A40U U64C | 0.536
78 | C5G C11A C46G | 0.639
79 | C5G C11A U16A A21U G67A | ≤ 0.5
80 | C5G C11A U19C A20C C33A C61G | 0.676
81 | C5G C11A U19C A20C C33A C61G C66U A69U | ≤ 0.5
82 | C5G C11G | 0.614
83 | C5G C11G A14U A15U A65G | ≤ 0.5
84 | C5G C11G A14U A15U C61U G68C | ≤ 0.5
85 | C5G C11G A15C A45U C49U | ≤ 0.5
86 | C5G C11G A20C C33U C34U | ≤ 0.5
87 | C5G C11G A20C C33U C34U C61G | 0.529
88 | C5G C11G A21C G67C | ≤ 0.5
89 | C5G C11G A40G | 0.556
90 | C5G C11G A40G C60G | 0.588
91 | C5G C11G A42C C49U | ≤ 0.5
92 | C5G C11G A42G G68A | ≤ 0.5
93 | C5G C11G C27G G48A | 0.524
94 | C5G C11G G12A C46U | ≤ 0.5
95 | C5G C11G U35C | 0.643
96 | C5G C11U | 0.886

Row | Variant | yeast fitness
97 | C5G C11U A14G G25C C29G | ≤ 0.5
98 | C5G C11U A21G C60A | ≤ 0.5
99 | C5G C11U C34A U47A | 0.528
100 | C5G C11U G25C | 0.571
101 | C5G C11U U47A G68C | ≤ 0.5
102 | C5G C22A C31U G50U C60U | ≤ 0.5
103 | C5G C22A C33G U35A C55U | ≤ 0.5
104 | C5G C22A G25A A37U | 0.596
105 | C5G C22A U26C C33G | 0.564
106 | C5G C22A U26C C33G G63A | ≤ 0.5
107 | C5G C22A U26C C33G U64A G67C | 0.544
108 | C5G C22G A36C | ≤ 0.5
109 | C5G C22G A45G A65U | ≤ 0.5
110 | C5G C22G C55A A65U | 0.63
111 | C5G C22G C62A | 0.509
112 | C5G C22G G39C A57U | 0.723
113 | C5G C22U A36C A42G | ≤ 0.5
114 | C5G C22U A37G G50C | ≤ 0.5
115 | C5G C22U C29G | 0.659
116 | C5G C22U C31G C60A | ≤ 0.5
117 | C5G C22U C62A A65C | ≤ 0.5
118 | C5G C22U U26G U32A U35A A69C | ≤ 0.5
119 | C5G C22U U28G | ≤ 0.5
120 | C5G C24A A42U A57C U64A | ≤ 0.5

Row | Variant | yeast fitness
121 | C5G C24G C27G C60U | 0.627
122 | C5G C24G C30G C31U U35A A36U G44A G63C | 0.966
123 | C5G C24G C34G C46U C61A A70U | ≤ 0.5
124 | C5G C24G C49U G58A G63A | ≤ 0.5
125 | C5G C24G G50A C60U A69U | ≤ 0.5
126 | C5G C24U A43U C55U G68C | ≤ 0.5
127 | C5G C24U A45G | 0.799
128 | C5G C24U C46A G68U | ≤ 0.5
129 | C5G C24U C66A | ≤ 0.5
130 | C5G C24U G56C | ≤ 0.5
131 | C5G C27A | 0.709
132 | C5G C27A C49A | ≤ 0.5
133 | C5G C27G C29U A45G C49A C66U | ≤ 0.5
134 | C5G C27G C33U G56A U64C A69U | ≤ 0.5
135 | C5G C27G C55G | ≤ 0.5
136 | C5G C27G U32C C33U G56A A69U | ≤ 0.5
137 | C5G C27U | 0.651
138 | C5G C27U C34A G51A | ≤ 0.5
139 | C5G C27U C49A U54C C60G | ≤ 0.5
140 | C5G C27U G41C | ≤ 0.5
141 | C5G C27U G41C A57C | 0.565
142 | C5G C27U G44C G48C | ≤ 0.5
143 | C5G C27U G51A | ≤ 0.5
144 | C5G C29A C30U U35A C55G G56C | ≤ 0.5

Row | Variant | yeast fitness
145 | C5G C29A C31A | 0.714
146 | C5G C29A G52A | 0.695
147 | C5G C29A G58C U64G | 0.545
148 | C5G C29A U53C C62A G67A | ≤ 0.5
149 | C5G C29G C46G | ≤ 0.5
150 | C5G C29G C66A | ≤ 0.5
151 | C5G C29G G41C A57U | ≤ 0.5
152 | C5G C29G U32A A37U | ≤ 0.5
153 | C5G C29U A37G A65G | ≤ 0.5
154 | C5G C29U A37U G38C | ≤ 0.5
155 | C5G C29U A40G A57G | ≤ 0.5
156 | C5G C29U A43C | 0.537
157 | C5G C29U C31G G44C | 0.556
158 | C5G C29U C66U | 0.57
159 | C5G C29U G44C | ≤ 0.5
160 | C5G C30A | 0.736
161 | C5G C30A A36G A45C A69U | ≤ 0.5
162 | C5G C30A A40G A70U | ≤ 0.5
163 | C5G C30A C31A C49U C55G | 0.544
164 | C5G C30G C33G A37U C61G | ≤ 0.5
165 | C5G C30G C61G | ≤ 0.5
166 | C5G C30G C66A | ≤ 0.5
167 | C5G C30G G38C G56C | 0.621
